For assay [1], the target named is T1, Sigma intracellular receptor 2 (Rattus norvegicus, UniProt Q5U3Y7).
T1 sequence (Q5U3Y7 whole entry): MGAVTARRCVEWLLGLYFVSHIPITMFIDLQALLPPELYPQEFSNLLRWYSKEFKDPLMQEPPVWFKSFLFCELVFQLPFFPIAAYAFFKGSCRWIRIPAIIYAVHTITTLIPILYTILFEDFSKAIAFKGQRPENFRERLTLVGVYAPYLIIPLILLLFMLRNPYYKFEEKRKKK
In words: Displacement of [3H]-Di-o-tolylguanidine from sigma-2 receptor in rat liver membranes after 120 mins by scintillation counting method. It counts as cell membranes. Background: In a radioligand displacement assay an active substance lowers the binding of a labelled ligand.

Assay [2] in a line: Displacement of [3H]-(+)-MK-801 from NMDA PCP binding site in pig brain cortex membrane at 1 uM incubated for 120 mins by scintillation counting method relative to control. Format: cell membranes.
Assay [3] has as its target Glutamate receptor ionotropic, NMDA 2B (Homo sapiens) (UniProt Q13224). The experiment in a line: Displacement of [3H]ifenprodil from human GluN2B expressed in mouse L(tk-) cell membranes at 1 uM incubated for 120 mins by scintillation counting method relative to control. The procedure, abridged: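 Competition binding with [³H]ifenprodil on membranes of mouse fibroblast L(tk-) cells stably transfected with dexamethasone-inducible vectors for human GluN1a and human GluN2B; inhibition (%) of radioligand binding recorded at 1 μM test compound.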

For assay [4], the target named is T2, Sigma non-opioid intracellular receptor 1 (Cavia porcellus, UniProt Q60492). In words: Displacement of [3H]-(+)pentazocine from sigma-1 receptor in guinea pig brain membranes after 120 mins by scintillation counting method. Format: cell membranes.
T2 sequence (Q60492 whole entry): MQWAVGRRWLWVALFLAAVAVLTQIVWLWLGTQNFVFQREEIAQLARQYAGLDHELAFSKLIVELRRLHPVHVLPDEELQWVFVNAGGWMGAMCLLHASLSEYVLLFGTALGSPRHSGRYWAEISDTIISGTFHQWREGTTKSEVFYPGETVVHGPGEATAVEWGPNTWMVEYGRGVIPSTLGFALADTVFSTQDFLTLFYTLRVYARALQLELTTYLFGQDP
For assay [5], the target named is T3, Sigma intracellular receptor 2 (Rattus norvegicus) (UniProt Q5U3Y7).
T3 sequence (whole entry): T1 sequence (Q5U3Y7 whole entry)
In words: Displacement of [3H]-Di-o-tolylguanidine from sigma-2 receptor in rat liver membranes after 120 mins by scintillation counting method relative to control. Further details: concentration or dose not given beside the values. Format: cell membranes.

Assay [6] addresses Sigma non-opioid intracellular receptor 1 (Cavia porcellus) (UniProt Q60492). In words: Displacement of [3H]-(+)pentazocine from sigma-1 receptor in guinea pig brain membranes after 120 mins by scintillation counting method relative to control. It counts as cell membranes. Further details: concentration or dose not given beside the values.
Assay [7] addresses Glutamate receptor ionotropic, NMDA 2B (Homo sapiens, UniProt Q05586+Q13224). In words: Displacement of [3H]ifenprodil from human GluN2B expressed in mouse L(tk-) cell membranes co-expressing GluN1a incubated for 120 mins by scintillation counting method.
The species entered for the next assay is Cavia porcellus. In words: Displacement of [3H]-(+)-MK-801 from NMDA PCP binding site in pig brain cortex membrane at 1 uM incubated for 150 mins by scintillation counting method relative to control. Format: cell membranes.
The target of assay [8] is T2, Sigma non-opioid intracellular receptor 1. In words: Displacement of [3H]-(+)pentazocine from sigma-1 receptor in guinea pig brain membranes after 180 mins by scintillation counting method. Format: cell membranes.
Assay [9] deals with T1, Sigma intracellular receptor 2. The experiment in a line: Displacement of [3H]-Di-o-tolylguanidine from sigma-2 receptor in rat liver membranes after 180 mins by scintillation counting method. Format: cell membranes.

As a reminder, the Ki is the equilibrium dissociation constant of an inhibitor or competing ligand from its target. One may read the inhibition as the relative decrease from the control value, in per cent.

Sequence of Glutamate receptor ionotropic, NMDA 2B (Homo sapiens) (Q13224 27-1484 limits assumed): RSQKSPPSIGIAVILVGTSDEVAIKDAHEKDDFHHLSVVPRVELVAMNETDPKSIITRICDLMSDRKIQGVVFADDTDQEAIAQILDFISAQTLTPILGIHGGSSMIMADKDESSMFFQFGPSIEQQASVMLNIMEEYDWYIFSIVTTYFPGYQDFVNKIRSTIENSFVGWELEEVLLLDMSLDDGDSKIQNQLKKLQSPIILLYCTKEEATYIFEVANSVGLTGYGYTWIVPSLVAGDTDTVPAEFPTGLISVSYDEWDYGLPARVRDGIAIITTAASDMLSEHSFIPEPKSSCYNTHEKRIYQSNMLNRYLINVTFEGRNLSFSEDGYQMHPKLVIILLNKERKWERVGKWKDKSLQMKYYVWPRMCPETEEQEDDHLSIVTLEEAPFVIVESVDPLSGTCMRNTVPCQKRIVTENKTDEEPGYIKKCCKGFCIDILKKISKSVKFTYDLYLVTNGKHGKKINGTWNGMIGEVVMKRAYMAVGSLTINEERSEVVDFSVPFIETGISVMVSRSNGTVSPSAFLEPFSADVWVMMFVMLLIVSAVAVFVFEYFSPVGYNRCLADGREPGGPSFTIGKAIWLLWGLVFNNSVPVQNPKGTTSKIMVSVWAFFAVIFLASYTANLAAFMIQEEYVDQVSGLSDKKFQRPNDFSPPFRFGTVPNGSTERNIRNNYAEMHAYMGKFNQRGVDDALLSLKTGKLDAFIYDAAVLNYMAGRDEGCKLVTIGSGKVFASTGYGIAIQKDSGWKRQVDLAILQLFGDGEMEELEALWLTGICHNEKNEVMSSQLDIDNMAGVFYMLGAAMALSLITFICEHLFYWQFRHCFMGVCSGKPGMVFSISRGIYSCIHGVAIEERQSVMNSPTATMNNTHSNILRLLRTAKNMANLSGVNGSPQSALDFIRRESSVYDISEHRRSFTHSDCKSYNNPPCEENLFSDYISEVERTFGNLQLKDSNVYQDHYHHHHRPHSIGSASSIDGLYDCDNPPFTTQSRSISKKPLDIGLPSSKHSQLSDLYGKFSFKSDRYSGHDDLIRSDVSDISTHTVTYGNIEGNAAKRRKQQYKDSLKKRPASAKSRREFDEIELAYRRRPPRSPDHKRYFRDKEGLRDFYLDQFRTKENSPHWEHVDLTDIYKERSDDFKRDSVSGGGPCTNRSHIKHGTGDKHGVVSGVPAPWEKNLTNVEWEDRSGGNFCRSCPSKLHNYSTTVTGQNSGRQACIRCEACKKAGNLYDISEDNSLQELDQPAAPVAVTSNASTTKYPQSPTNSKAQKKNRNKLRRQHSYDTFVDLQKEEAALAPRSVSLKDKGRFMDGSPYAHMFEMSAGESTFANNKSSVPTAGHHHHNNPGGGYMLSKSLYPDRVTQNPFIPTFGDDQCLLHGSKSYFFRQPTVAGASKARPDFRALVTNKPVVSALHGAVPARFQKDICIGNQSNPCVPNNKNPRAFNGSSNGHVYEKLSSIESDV
Sequence of Sigma non-opioid intracellular receptor 1 (Cavia porcellus) (Q60492 whole entry): as the sequence (Q60492 whole entry) above
Sequence of Glutamate receptor ionotropic, NMDA 2B (Q13224 whole entry, one chain of several): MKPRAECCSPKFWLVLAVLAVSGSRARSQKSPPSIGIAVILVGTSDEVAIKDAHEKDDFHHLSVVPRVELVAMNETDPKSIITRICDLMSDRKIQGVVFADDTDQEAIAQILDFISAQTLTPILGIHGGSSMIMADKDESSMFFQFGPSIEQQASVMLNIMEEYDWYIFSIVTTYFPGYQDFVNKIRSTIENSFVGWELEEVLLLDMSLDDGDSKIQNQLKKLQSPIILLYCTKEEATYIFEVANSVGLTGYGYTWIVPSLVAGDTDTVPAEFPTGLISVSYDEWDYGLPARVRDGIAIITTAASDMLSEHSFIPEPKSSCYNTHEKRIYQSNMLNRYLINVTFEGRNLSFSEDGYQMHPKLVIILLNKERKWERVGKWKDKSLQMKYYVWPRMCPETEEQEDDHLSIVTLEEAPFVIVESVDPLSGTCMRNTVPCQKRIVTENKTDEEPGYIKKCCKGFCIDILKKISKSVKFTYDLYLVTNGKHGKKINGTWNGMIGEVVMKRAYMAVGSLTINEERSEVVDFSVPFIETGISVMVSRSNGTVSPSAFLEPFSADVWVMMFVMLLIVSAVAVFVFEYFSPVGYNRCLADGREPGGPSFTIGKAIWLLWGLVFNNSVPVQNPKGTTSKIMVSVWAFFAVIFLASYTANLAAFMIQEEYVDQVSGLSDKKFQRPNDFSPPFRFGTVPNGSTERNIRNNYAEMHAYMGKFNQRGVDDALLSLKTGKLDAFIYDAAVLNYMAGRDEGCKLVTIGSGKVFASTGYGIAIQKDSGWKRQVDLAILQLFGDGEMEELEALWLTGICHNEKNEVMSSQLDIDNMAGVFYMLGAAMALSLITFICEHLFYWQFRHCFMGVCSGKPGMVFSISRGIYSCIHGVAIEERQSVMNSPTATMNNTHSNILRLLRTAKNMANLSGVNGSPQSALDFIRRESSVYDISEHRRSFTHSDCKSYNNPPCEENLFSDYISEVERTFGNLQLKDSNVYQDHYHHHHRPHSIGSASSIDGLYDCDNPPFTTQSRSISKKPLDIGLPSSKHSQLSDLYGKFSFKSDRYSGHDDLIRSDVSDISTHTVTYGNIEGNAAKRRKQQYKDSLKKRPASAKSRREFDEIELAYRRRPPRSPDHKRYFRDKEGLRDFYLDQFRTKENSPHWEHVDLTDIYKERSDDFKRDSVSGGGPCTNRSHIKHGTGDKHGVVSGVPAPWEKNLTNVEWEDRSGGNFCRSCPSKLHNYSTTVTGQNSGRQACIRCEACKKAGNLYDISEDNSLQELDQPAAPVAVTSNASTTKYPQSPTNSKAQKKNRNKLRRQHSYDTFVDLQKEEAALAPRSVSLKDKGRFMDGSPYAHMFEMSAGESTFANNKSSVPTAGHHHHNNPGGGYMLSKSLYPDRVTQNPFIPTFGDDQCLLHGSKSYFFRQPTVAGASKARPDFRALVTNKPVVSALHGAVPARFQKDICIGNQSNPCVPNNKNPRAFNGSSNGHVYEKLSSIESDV

`COc1ccc2c(c1)CCN(CCCCc1cccs1)CC2O` (centres undefined): the Ki amounted to 562 nM in [1] and 340 nM in assay [4]. Moreover, the values for the inhibition in assay [2] and in assay [3] were 0% and 20%, respectively.
Taken in the same sequence, the figures for `COc1ccc2c(c1)CCN(CCCCc1ccccc1OCCF)CC2O` (centres undefined) were 593 nM, 715 nM, 0% and 19%.
Turning to `COc1ccc2c(c1)CCN(CCC#Cc1cccs1)CC2O` (centres undefined), the inhibition in assay [2] is 0%; in assay [5], 20%; in assay [3], 13%; in assay [6], 21%.
Consider `COc1ccc2c(c1)CCN(CCC#Cc1ccc(OCCF)cc1)CC2O` (centres undefined), for which the results for the inhibition in [2], in assay [5] and in assay [3] were 0%, 12% and 3%, respectively. The same compound gave an inhibitory constant (Ki) in assay [4] of 701 nM.
Consider `COc1ccc2c(c1)CCN(CCC#Cc1cccnc1)CC2O` (centres undefined), for which the inhibition in [2] came to 0%; in [5] it was 9%; in [3], 1%; in assay [6] it was 5%.
On to `Oc1ccc2c(c1)CCN(CCCCc1ccc(OCCF)cc1)CC2O` (centres undefined), for which the results for the Ki in assay [1], in [7] and in assay [4] were 79 nM, 193 nM and 705 nM, respectively. In assay [2], this compound showed an inhibition of 0%.
With `OC1CN(CCC#Cc2ccc(OCCF)cc2)CCc2cc(OCc3ccccc3)ccc21` (centres undefined), the inhibition in assay [2] amounted to 0%; in assay [5] it was 12%; in [3], 0%; in assay [6], 0%.
In the case of `COc1ccc2c(c1)CCN(CCCCc1cccnc1)CC2O` (centres undefined), the figures for the inhibition constant Ki in [1] and in assay [4] were 397 nM and 274 nM, respectively. The inhibition in assay [2] and in assay [3] was 0% throughout.
For `COc1ccc2c(c1)CCN(CCC#Cc1cccc(OCCF)c1)CC2O` (centres undefined), the inhibition came out at 0% in assay [2], 23% in assay [5], 3% in assay [3] and 9% in [6].
Regarding `COc1ccc2c(c1)CCN(CCC#Cc1ccccc1OCCF)CC2O` (centres undefined), the inhibition in assay [2] was determined as 4%; in assay [5], 22%; in assay [3], 4%; in assay [6], 31%.
On to `COc1ccc2c(c1)CCN(CCC#Cc1nccs1)CC2O` (centres undefined), for which the inhibition in assay [2], in [5], in [3] and in assay [6] was 0% each time.
Turning to `COc1ccc2c(c1)CCN(CCC#Cc1ccccc1)CC2O` (centres undefined), the results for the inhibition in [2], in [5] and in assay [3] were 15%, 15% and 18%, respectively. In assay [4], this compound gave an inhibition constant (Ki) of 565 nM.
With `COc1ccc2c(c1)CCN(CCCCc1ccccc1)CC2O` (centres undefined), the inhibition in the assay filed under Cavia porcellus is 25%. The results for the Ki in assay [8] and in assay [9] were 211 nM and 96 nM, respectively.
For `COc1ccc2c(c1)CCN(CCCCc1cn(CCF)nn1)CC2O` (centres undefined), the inhibition in assay [2] came to 0%; in [5] it was 0%; in [3] it was 0%; in assay [6], 28%.
For `COc1ccc2c(c1)CCN(CCCC#Cc1ccccc1)CC2O` (centres undefined), the Ki in assay [1] is 878 nM; in assay [7], 460 nM; in assay [4], 164 nM. The inhibition in [2] turned out to be 9%.
